Assay outcomes from PubChem.
OX1R antag-1: OX1R (human) antagonism; OX1R-expressing cells, FRET antagonist read-out; inhibition, % at 6.6 µM; 330,000 tested, 1.8% active; AID 485270; in the data active = inhibition mostly above about 38%, no sharp cut-off; inactive = mostly below about 40%;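 note: 0% = agonist challenge alone and 100% = reference antagonist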
CHO parental Ca: signal in parental CHO cells, OX1R antagonist counter-screen; parental CHO-K1, ATP-induced calcium, Fluo-8 fluorescence; inhibition, % at 5.6 µM; 330,000 tested, 0.63% active; AID 463079;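 active = inhibition above that plate's mean sample inhibition plus 3 SD, cut at about 26% in these data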;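 note: 0% = ATP-challenged DMSO wells and 100% = DMSO wells without ATP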
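Material: Parental CHO cells | Reagent: ATP | Compound dosing: Single nominal dose of 5.6 µM per compound | Detection: Intracellular calcium via Fluo-8 no-wash fluorescent dye | Read-out: % inhibition of ATP-induced calcium mobilization | Benchmarks: Low control ATP plus DMSO, high control DMSO only | Replicates: Singlicate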
TAAR1 ag: agonists of human TAAR1 | activation, % at 3 µM | 360,000 tested, 0.99% active | CHO RD-HGA16 TAAR1, Fluo-8 calcium fluorescence; vehicle wells 0%, saturating PEA agonist 100%;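 active = activation above the mean activation of all test compounds in the run plus 3 SD, cut at about 38% in these data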
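Assay system – CHO-derived RD-HGA16 cells with stable Gα16 and human TAAR1 · Compound dosing – one-point dosing at 3 µM (nominal) · Incubation – 17-24 h seeding, 75 min 37 °C dye, 30 min RT · Measured by – kinetic Fluo-8 calcium fluorescence · Control set – DMSO vehicle as 0%, PEA at EC100 as 100% · Repeats – single well for each compound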
NTR1 ag: activates human neurotensin receptor 1. P30989. NTR1-U2OS beta-arrestin-GFP spot imaging, agonist mode. 330,000 tested, 0.17% active. activation, % at 20 µM;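 active = activation at or above 40% of the spot to cytoplasm intensity ratio, with at least 20 cells analyzed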;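 note: 0% = DMSO without peptide and 100% = 100 nM NTR1 peptide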
Target sequence (P30989 whole entry, looked up): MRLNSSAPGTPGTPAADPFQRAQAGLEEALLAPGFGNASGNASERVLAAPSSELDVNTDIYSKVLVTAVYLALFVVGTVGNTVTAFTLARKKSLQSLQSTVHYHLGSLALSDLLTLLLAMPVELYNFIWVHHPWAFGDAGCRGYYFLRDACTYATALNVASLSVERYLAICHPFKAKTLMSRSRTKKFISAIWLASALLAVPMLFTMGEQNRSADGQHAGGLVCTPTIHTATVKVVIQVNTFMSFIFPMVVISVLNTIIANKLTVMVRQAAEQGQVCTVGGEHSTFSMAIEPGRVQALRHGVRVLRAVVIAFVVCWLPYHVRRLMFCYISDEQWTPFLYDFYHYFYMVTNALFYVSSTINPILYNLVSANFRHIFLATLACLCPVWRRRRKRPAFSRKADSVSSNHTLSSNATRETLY
OX1R antag-2: antagonists of human orexin 1 receptor; O43613; CHO/OX1R cells, Fluo-8 calcium fluorescence, orexin A; inhibition, % at 5 µM; 330,000 tested, 0.43% active;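 active = inhibition above its plate's threshold, mean inhibition of all tested compounds on the plate plus 3 SD, cut at about 37% in these data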;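 note: 0% = orexin A challenge wells and 100% = SB-334867-A antagonist wells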
TAAR1 antagonist: human TAAR1 antagonism | CHO RD-HGA16 TAAR1, Fluo-8 calcium fluorescence, antagonist | 360,000 tested, 1.5% active | inhibition, % at 3 µM | Q96RJ0;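 active = inhibition above a per-plate cutoff, the mean inhibition of test compounds on that plate plus 3 SD, cut at about 49% in these data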;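 note: 0% = DMSO plus EC80 beta-PEA response and 100% = DMSO alone without agonist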
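Assay system: CHO-derived RD-HGA16 cells stably expressing human TAAR1 plus Gα16. Timing: 140 s kinetic read after compound, 140 s after agonist. Technique: kinetic Fluo-8 calcium fluorescence measurement. Measure: % inhibition of agonist calcium response.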
OX1R Fluo8 conf: OX1R (human) antagonism, confirmed; 1,100 tested, 38% active; CHO/OX1R cells, orexin A calcium Fluo-8 fluorescence; inhibition, % at 5 µM; shares compounds with OX1R antag-2; AID 492963; in the data active = inhibition above about 29%;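 note: 0% = agonist challenge alone and 100% = reference antagonist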
CHO Ca counter: counter-screen: parental CHO calcium response change, triplicate | shares compounds with OX1R antag-2 | parental CHO-K1, ATP-induced calcium, Fluo-8 fluorescence | inhibition, % at 5.6 µM | 1,100 tested, 9.3% active | AID 492965;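 active = inhibition above a per-plate limit, the mean inhibition of that plate's test compounds plus 3 SD, cut at about 25% in these data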;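 note: 0% = ATP challenge with DMSO and 100% = DMSO without ATP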
OX1R HTRF confirm: OX1R (human) antagonism, HTRF confirmed; shares compounds with OX1R antag-1; OX1R-expressing cells, HTRF antagonist assay; inhibition, % at 6.6 µM; 1,800 tested, 49% active; AID 492964; in the data active = inhibition above about 55%;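 note: CHO cells expressing OX1R stimulated with orexin A at about EC80; 0% = agonist challenge alone and 100% = reference antagonist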
CHO-K1 HTRF cnt: counter-screen for OX1R antagonists: effect in parental CHO-K1 cells; shares compounds with OX1R antag-1; HTRF counterscreen; inhibition, % at 6.6 µM; 1,800 tested, 48% active; AID 493232; in the data active = inhibition above about 17%;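 note: 0% = agonist challenge with vehicle and 100% = vehicle alone without agonist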
The depositor's hits bear a star; / = not tested or not shown. Hits are enriched below; roughly 4% of the tested compounds scored in any of these assays.

SMILES	OX1R antag-1	CHO parental Ca	TAAR1 ag	NTR1 ag	OX1R antag-2	TAAR1 antagonist	OX1R Fluo8 conf	CHO Ca counter	OX1R HTRF confirm	CHO-K1 HTRF cnt
Cc1ccc(NC(=O)c2cccc(S(=O)(=O)N3CCc4ccccc4C3)c2)nc1	39*	-20	2	3	32	19	-6	-12	36	4
COc1cc(NC(=O)CSCc2cnn(-c3ccccc3)c2-n2cccc2)cc(OC)c1	78*	-25	7	1	50*	32	28	-17	89*	8
COc1ccc(NS(=O)(=O)c2cc3c4c(c2)C(C)C(=O)N4CCC3)cc1 (stereo not drawn)	5	-13	2	2	-18	-10	/	/	/	/
C=CCn1c(SCc2ccc(C(=O)Nc3nccs3)cc2)nnc1-c1ccc(C)c(Cl)c1	79*	3	8	9	70*	65*	69*	18	82*	1
Cc1cccc(NC(=O)/C(C#N)=C\c2cn(CC(=O)O)c3ccccc23)c1	83*	-14	4	2	43	12	37*	3	78*	4
Cc1ccc(N(CC(=O)NCCc2ccc(Cl)cc2)S(=O)(=O)c2c(C)noc2C)cc1	49*	-32	-1	6	34	0	60*	-16	86*	3
O=C(Nc1ccc([N+](=O)[O-])cc1)Nc1ccc2c(c1)OCCO2	42	18	21	4	28	13	23	19	/	/
CCCn1cnc2c(=O)oc3ccccc3c21	31	11	4	2	3	17	/	/	/	/
CC(=O)NC(Cc1c[nH]c2ccccc12)C(=O)N/N=C/c1ccccc1 (stereo not drawn)	73*	2	6	-1	64*	-12	36*	-1	72*	0
O=C(c1ccncc1)N1CCN(S(=O)(=O)c2ccccc2Br)CC1	3	-7	11	2	-1	-14	/	/	/	/
COc1ccc(COC(=O)c2sc3nc4n(c(=O)c3c2C)CCC4)cc1	20	-16	0	4	-12	1	/	/	/	/
O=C(Nc1ccc2c(c1)OCCO2)c1ccc2ccccc2n1	107*	-18	-1	0	28	1	22	3	87*	14
C[C@H](O)[C@@H]1C(=O)N2CCc3c([nH]c4c(-c5ccccc5)cccc34)[C@@H]2C[C@@H]1N(C)C(=O)c1ccco1	/	/	15	/	/	47	/	/	/	/
Cc1ccc(S(=O)(=O)N2CCN(c3ncnc4sccc34)CC2)cc1C	/	/	4	1	/	18	/	/	/	/
O=C1C2C3C=CC(C4CC34)C2C(=O)N1/N=C/c1ccc(-c2ccc(F)cc2[N+](=O)[O-])o1 (stereo not drawn)	24	9	16	4	0	42	/	/	/	/
CSc1cccc(N2CC(C(=O)NCCN3C(=O)S/C(=C\c4cccnc4)C3=O)CC2=O)c1 (stereo not drawn)	145*	-10	0	0	33	1	67*	-6	112*	33*
CCn1c2ccccc2c2nc3ccccc3nc21	93*	-5	/	7	27	/	43*	-11	93*	-6
COc1cc(C(O)c2nc(-c3cc4ccccc4o3)cs2)ccc1F (stereo not drawn)	/	/	9	/	/	26	/	/	/	/
Cc1ccc(NC(=O)CSCC(=O)Nc2ccc(S(=O)(=O)N3CCOCC3)cc2)cc1	8	-11	4	2	-20	4	/	/	/	/
C[C@@H]1CN([C@H](C)CO)S(=O)(=O)c2ccc(Br)cc2O[C@H]1CN(C)CC1CCOCC1	/	/	0	/	/	-3	/	/	/	/
C=CCn1c(SCC(=O)Nc2cc3oc4ccccc4c3cc2OC)nnc1-c1cnccn1	91*	-12	4	2	57*	1	66*	-7	91*	3
Cc1ccn(CC(=O)NC2CC(C)(C)Cc3c2cnn3-c2ccc(F)cc2)n1 (stereo not drawn)	5	-27	0	0	-18	-14	/	/	/	/
NC(Cc1ccc(C(F)(F)F)cc1)c1csc(Nc2ccc(C(=O)c3ccccc3)cc2)n1 (stereo not drawn)	/	/	36	/	/	27	/	/	/	/
Cc1nc2c(c(=O)c3ccccc3n2C)c(=O)n1-c1ccccc1	8	-9	-1	2	-21	-2	/	/	/	/
Cc1csc(-c2coc3cc(O)cc(C)c3c2=O)n1	94*	-4	3	-2	60*	-17	25	4	91*	7
SMILES	OX1R antag-1	CHO parental Ca	TAAR1 ag	NTR1 ag	OX1R antag-2	TAAR1 antagonist	OX1R Fluo8 conf	CHO Ca counter	OX1R HTRF confirm	CHO-K1 HTRF cnt
CCCNC(=O)C1CCC(CNS(=O)(=O)c2cccc3nsnc23)CC1 (stereo not drawn)	34	0	6	0	8	-7	/	/	/	/
CCN1C(=O)c2cccc3c(S(=O)(=O)NCCc4c[nH]c5ccccc45)ccc1c23	81*	-18	19	8	38	19	32*	2	72*	2
COc1ccc(NC(=O)CN(C)S(=O)(=O)c2ccc3[nH]c(=O)oc3c2)cc1	56*	-28	2	-1	38	4	15	-3	36	7
Cc1ccc(OCCNC(=O)[C@H]2O[C@@H](n3ccc(N)nc3=O)[C@H](O)[C@@H]2O)cc1C	/	/	2	/	/	-6	/	/	/	/
CC(C)c1ccc(CN(C)C(=O)c2ccc(S(=O)(=O)NCc3ccco3)cc2)cc1	42*	-9	14	1	44*	33	25	25*	42	-4
O=C(Nc1ccccc1C(=O)NCC1CC1)c1cccs1	/	/	-1	/	/	-13	/	/	/	/
CC(=O)Nc1ccc(S(=O)(=O)N(C)CC(=O)OCC(=O)N2CCCC2=O)cc1	17	15	4	-2	2	-46	/	/	/	/
CN(c1ccccc1)S(=O)(=O)c1cccc(NC(=O)COc2cccc([N+](=O)[O-])c2)c1	33*	13	26	-1	46*	70*	29	1	26	1
O=C(N1CCOCC1)N1CCc2ccccc21	11	-1	1	0	-1	-10	/	/	/	/
COc1ccc(OCC(=O)NNc2c3ccccc3nc3ccccc23)cc1	102*	8	16	58*	41*	59*	2	-11	33	8
COc1ccc(C(=O)/C=C/c2cn(CN3CCN(C)CC3)c3ccccc23)cc1	71*	-7	/	21	25	/	9	-9	33	6
